Reference: ChEMBL document CHEMBL4513216, “Probing the Open Global Health Chemical Diversity Library for Multistage-Active Starting Points for Next-Generation Antimalarials” (ACS Infect Dis, 2020)

Assay: Toxicity liver stage against HepG2, at 10uM
Assay type: cell-based
Set-up: test concentration 10 uM, cell line HepG2-A16-CD81EGFP
Conditions: human, HepG2-A16-CD81EGFP cells; read-out: INHIBITION
Procedure, shortened: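 Uninfected HepG2-A16-CD81EGFP cells, 3 × 10^3 per well, 1536-well, plated on prespotted compound at 10 μM final, parasite-free screening media added to match infected plates; puromycin 10 μM positive, DMSO 0.5% negative; run in parallel with 48 h PbLuc assay at 37 °C, 5% CO2; viability by CellTiter-Glo luminescence, normalized to controls.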

Row | Structure (SMILES) | cytotoxicity at 10 µM [%]
1 | Cc1nc(C)n(CC2CCCN(c3ccnc(-c4ccccc4)n3)C2)n1 (configuration not stated) | 39.4
2 | O=C(CCN1C(=O)CCC1=O)Nc1ccc(Cl)cc1 | -2.79
3 | Cc1ccc(C(=O)NS(=O)(=O)c2c(Cl)cccc2Cl)c(=O)[nH]1 | -0.855
4 | COc1ccc(C2CCCN2c2cnc3ccccc3n2)c(OC)c1 (configuration not stated) | 7.54
5 | CCc1ccc(NC(=O)Nc2c(O)oc3ccccc3c2=O)cc1 | 5.95
6 | c1cnc(NCc2noc3c2CN(C2CCOCC2)CC3)nc1 | -6.23
7 | CC(=O)NC1(C(=O)N2CCCN(c3cccnn3)CC2)CCCCC1 | 8.15
8 | COc1ccc(CNC2CCC(O)CC2)cc1OCCCC#N (configuration not stated) | -2.56
9 | O=C(Nc1cccc(-c2cscn2)c1)N1CCC2(CC1)CC(O)CO2 (configuration not stated) | -3.13
10 | Cc1ccc(N2CCCC(NCc3nc(C)c(C)o3)C2)nn1 (configuration not stated) | -3.18
11 | Cc1ccc(S(=O)(=O)NCCCN2CCC(O)CC2)c(F)c1 | 4.24
12 | CC(C)NC(=O)[C@@H](NC(=O)N1CCN(c2ccc(Cl)cc2)CC1)C(C)C | 34.9
13 | CC(C)n1cnnc1CN(C)Cc1ccc(CN(C)S(C)(=O)=O)o1 | -1.31
14 | Cc1ccc(O)c(CNc2cccc(OCCF)c2)n1 | -3.09
15 | c1cc(CN2CCOCC3(CCN(C4CCOCC4)C3)C2)ccn1 (configuration not stated) | 0.866
16 | O=C1NCC2CN(Cc3ccccc3OCc3ccccn3)CCN12 (configuration not stated) | -1.36
17 | O=C(NCc1nnc2n1C(C(=O)NC1CC1)CC2)c1ccc(Cl)cc1Cl (configuration not stated) | 5.06
18 | Fc1ccccc1Sc1ccccc1CNC1=NCCN1 | 12.5
19 | CCc1nc2c(c(NCc3nc(-c4cccnc4)no3)n1)CCNCC2 | 5.85
20 | CC(NC(=O)N1CCC1)c1ccc(S(C)(=O)=O)cc1 (configuration not stated) | -4.22
21 | Cn1c(SCC(N)=O)nnc1-c1csc2c1CCCC2 | 36.2
22 | CC(C)Oc1ccc(CN)c(C(F)(F)F)c1 | 0.71
23 | CCCc1cc(CNC2CCN(c3nc(C)cc(C)n3)CC2)on1 | 7.51

Row | Structure (SMILES) | cytotoxicity at 10 µM [%]
24 | CC(C)(C)OC(=O)NC1(c2noc(-c3ccco3)n2)CCC1 | -0.657
25 | CCCn1cc(S(=O)(=O)N(C)Cc2nonc2C)c(C)n1 | 12.7
26 | CCc1nc(C)c(CN2CCOC(Cc3ccccc3Cl)C2)[nH]1 (configuration not stated) | -0.527
27 | COc1cccc(CNC(=O)c2cccnc2N)c1 | 20.1
28 | NC(=O)COc1cccc(C(=O)NCc2ccc(Cl)s2)c1 | -0.935
29 | COc1cc(N2CCC3(CC2)CNC(=O)CO3)ncn1 | 2.57
30 | O=S(=O)(N1CCCCC1)N1CCC(Oc2cnccn2)CC1 | -14.1
31 | Cn1nc(C#N)c2c1CN(C(=O)c1ccnnc1)CCC2 | -147
32 | CCO[C@H]1CO[C@@]2(CCN(Cc3ccc4c(c3)OCO4)C2)C1 | 0.493
33 | Cc1ccccc1CNCC(O)c1ccc(OC(C)C)cc1 (configuration not stated) | -6.17
34 | CS(=O)(=O)NCCc1cccc2cccnc12 | 18.3
35 | COCCN1CCc2c(cnc(-c3ccoc3)c2C(=O)O)C1 | 0.908
36 | Cc1nc(CNC(=O)NC2CCN(c3ncccc3Cl)C2)oc1C (configuration not stated) | 2.93
37 | CCOCCN1CCN(CC(O)c2ccc(OC)cc2)CC1 (configuration not stated) | -2.28
38 | Cc1cnc(CNCc2cnc(-c3ccccc3C)s2)cn1 | -0.37
39 | CCc1nc2ccccc2n1C(CC)C(=O)N(C)Cc1noc(C)n1 (configuration not stated) | 2.23
40 | CSCC(C)(O)CNC(=O)c1ccc(Br)cc1F (configuration not stated) | 0.537
41 | FC(F)c1nnc2ccc(N3CCC4(CCOC4)C3)nn12 (configuration not stated) | 9.2
42 | CCC(=O)N1CCN(C(=O)Nc2cccc(C#N)c2)[C@H]2CS(=O)(=O)C[C@H]21 | -46
43 | O=C(CN1CCOc2ccc(Cl)cc21)NCc1ncc[nH]1 | -0.307
44 | CS(=O)(=O)NC1CCCN(C(=O)NCc2cccc(F)c2)C1 (configuration not stated) | -18.8
45 | CN(C)c1ncc(CNC(=O)Nc2ccccc2C(F)(F)F)n1C | -55.3
46 | Cc1nc(CNC(=O)N(C)Cc2cnn(C)c2)cs1 | -14.3

Row | Structure (SMILES) | cytotoxicity at 10 µM [%]
47 | COCc1noc(CCC(=O)c2ccc3c(c2)OCCO3)n1 | 0.923
48 | O=c1c2cccnc2cnn1CC(O)c1ccc(F)c(F)c1 (configuration not stated) | -7.44
49 | Cc1ccc(N2CC[C@@H]3[C@@H]2CCN3C(=O)Cc2ccsc2)nn1 | -93.9
50 | CN(Cc1nncn1C)C(=O)c1cc(COc2ccccc2F)[nH]n1 | 2.14
51 | Cc1nc(O)cc(CCNc2nccc(CCC(F)(F)F)n2)n1 | -149
52 | COc1ccc(C(C(=O)O)N2CCC(Cn3cccn3)CC2)cc1F (configuration not stated) | 1.81
53 | CO[C@H]1CCN(C(=O)Cc2ccccn2)[C@H]1Cc1ccncc1 | 2.26
54 | O=C(c1cocn1)N1CCC[C@]2(C[C@@H](OCC3CC3)CO2)C1 | -76.4
55 | COCCc1nc(CSc2ccncc2)n(C)n1 | -5.93
56 | Cc1nc(COC[C@H]2CCC[C@]23CN(CC2CC2)CCO3)cs1 | -76.9
57 | COCc1cc(O)nc(C2CCCN(Cc3cccc(Cl)c3Cl)C2)n1 (configuration not stated) | -7.47
58 | O=C1CCSCC(C(=O)NCc2nc(-c3ccccc3)no2)N1 (configuration not stated) | -4.66
59 | Cc1ccccc1CNC(=O)c1ccccc1-n1cc(CN)cn1 | -21
60 | CC(C)C(C(=O)NCC1CC1)n1cnc2cc(F)c(F)cc21 (configuration not stated) | 3.26
61 | COc1ccc(CN(C)C2CCN(S(C)(=O)=O)CC2)c2cccnc12 | 98.9
62 | O=C1CC(NS(=O)(=O)c2ccc(Br)cc2)CN1 (configuration not stated) | -0.154
63 | O=C(CCCN1CCCCC1)N1CCN(C(=O)c2ccc[nH]2)CC1 | 57.8
64 | Cc1ncoc1C(=O)N1C[C@@H]2CN(CC3CC3)CCO[C@@H]2C1 | 9.23
65 | Cc1ccccc1C(=O)N1CCOCC1CN(C)C (configuration not stated) | -2.1
66 | COC[C@]12COC[C@H]1CN(S(=O)(=O)c1cccnc1)C2 | -0.975
67 | Cc1cc(C(F)(F)F)nc(CCNC(C)Cn2nc(C)cc2C)n1 (configuration not stated) | 8.19
68 | CNC(=O)c1ccc(C2CN(C(=O)COC)CCO2)nc1 (configuration not stated) | 3.25
69 | Cc1ccc(NS(=O)(=O)c2ccc(C#N)cc2)c(CN(C)C)c1 | -8.51

Row | Structure (SMILES) | cytotoxicity at 10 µM [%]
70 | CC(=O)N1CCN(CCNc2ncc(Br)cc2C)CC1 | 2.86
71 | Cn1cc(N2CCN(c3ccc(C#N)cc3F)CC2=O)cn1 | -2.14
72 | Cc1cc(-c2cnc(C(C)C)nc2CN(C)C(=O)c2ccccn2)on1 | 2.47
73 | Cc1cc(N2CCN(Cc3cn(C)nc3C)CC2)cc(C2CCNC2)n1 (configuration not stated) | 0.39
74 | COCC1CN(Cc2cc(C)on2)Cc2cn(C)nc21 (configuration not stated) | -6.07
75 | Cc1nc2cc(C3CCOCC3)nn2c(NCC2COCCO2)c1C (configuration not stated) | 0.135
76 | COCCNc1ccccc1CNC(=O)NCc1nc(C)c(C)s1 | 5.75
77 | CCOCC1CC2(CCN(C(=O)c3ccccc3F)CC2)CO1 (configuration not stated) | 2.26
78 | CC(C)Cc1ncc2c(n1)CN(C(=O)Cn1c(=O)oc3ccccc31)C2 | -36.2
79 | O=S1(=O)CCN2C(=N1)Oc1ccc(S(=O)(=O)N3CCCC3)cc12 | 18.2
80 | CN(CCNC(=O)Nc1ccncc1)C1CCCCC1 | -0.39
81 | CN(CCOc1ccc(Cl)cc1)Cc1ccc(S(=O)(=O)N(C)C)o1 | 33.6
82 | Cn1cc(CN2CCC3(CCCN(C(=O)c4cscn4)C3)C2)cn1 (configuration not stated) | 1.71
83 | CCc1nc(C2CCCN2c2ncc(C(N)=O)cc2Cl)no1 (configuration not stated) | -3.99
84 | Cc1cc(C[C@@H]2COC[C@@H]2NC(=O)CN2CCCCCC2)on1 | 1.29
85 | CC(=O)N1CCC(NC(=O)Cc2csc(C(C)(C)C)n2)CC1 | -8.41
86 | CN1CC(Oc2ccc(Cl)cc2)=NC(SCC(=O)c2ccccc2)=N1 | -0.731
87 | COC(=O)c1cccc(C(=O)N2CCN(C(=O)N(C)C)CC2(C)C)c1 | 11.9
88 | CCCn1cc2c(C(F)F)cc(SCC(=O)O)nc2n1 | -10.9
89 | CC(=O)N1CCCC(c2ccc(N3CCOCC3)cn2)C1 (configuration not stated) | -18.9
90 | CCNC(c1ccc(CC)cc1)c1cccnc1 (configuration not stated) | -5.4
91 | CCc1ccc(C(=O)N(c2cccnc2)C(C)C)cc1S(C)(=O)=O | 2.62
92 | CS(=O)(=O)N1C[C@@H](Oc2ccccn2)[C@H]2OCCC[C@H]21 | 7.78

Row | Structure (SMILES) | cytotoxicity at 10 µM [%]
93 | Cc1cccc(CS(=O)(=O)NCc2nn(C)c3c2COCC3)c1 | -3.02
94 | Cc1ccc(CNCC2CCN(CC(O)c3ccccc3)CC2)o1 (configuration not stated) | -3.33
95 | O=C1NCCN1C1CCN(CC(O)c2ccccc2F)CC1 (configuration not stated) | -0.535
96 | CO[C@H]1CC[C@H]2[C@H]1OCCN2Cc1ccc(F)cc1 | 7.34
97 | CCNC(=O)CN(Cc1ccoc1)C1CCCCC1 | 7.59
98 | Cc1cccc(CNC2(CCO)CCOCC2)c1C | -14.9
99 | O=C(N1CCC(Nc2cccnn2)CC1)C1(c2ccc(F)cc2)CC1 | -12.8
100 | CC(C)c1nnc2n1CCN(C(=O)COc1ccc(C(N)=O)cc1)C2 | 0.0102
101 | CN(Cc1nc2ccccc2c(=O)[nH]1)C1CC(=O)N(C2CC2)C1=O (configuration not stated) | 4.09
102 | CCCn1cnnc1CNCc1c[nH]nc1-c1ccc(F)cc1 | 2.69
103 | CC(=O)N1CCC(c2ncc3c(n2)CCN(C(=O)c2ccccc2)C3)C1 (configuration not stated) | -8.69
104 | O=C(CC1CC1)NCc1cn2c(n1)CN(Cc1cccnc1)CC2 | -78
105 | O=C(NCCCc1nc(=O)[nH][nH]1)Nc1ccc(Cl)cc1 | -54.9
106 | CCc1ncc2c(n1)CN(C(C)C(=O)N1CCOCC1)CC2 (configuration not stated) | -8.52
107 | O=C(O)c1cc(-c2cccs2)nc2c(Br)cnn12 | -9.24
108 | Cn1cccc1-c1cc(C(=O)N2CCCC2c2nccs2)[nH]n1 (configuration not stated) | 3.78
109 | Cc1cc(CC(C)NC(=O)COc2ccc(F)cc2F)[nH]n1 (configuration not stated) | -49
110 | CSc1ccccc1NC(=O)C1CSc2ncc(C)c(=O)n2C1 (configuration not stated) | -1.31
111 | COCCC(=O)Nc1cnn(COc2ccc(F)cc2Cl)c1 | -8.68
112 | CC(C)c1noc(CCC(=O)N2CCSCC2)n1 | -2.99
